Active and inactive are the calls of the source. No cut-off for these calls is given here.
Experiments:
[1] = Cytotoxicity against human MCF7 cells assessed as reduction in cell viability after 48 hrs by MTT assay; type: functional, cell-based; details: MCF7, 48 h
Method in brief: (§1)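 Cells were grown in DMEM with 10% calf serum and seeded at 50,000 cells/mL. They grew 2 days at 37 °C, 10% CO2, then took serial compound dilutions for 48 h. MTT (final 0.5 mg/mL) ran 2 h; formazan was washed, dissolved in DMSO and read at 590 nm. IC50 was taken from dose-response curves as the mean of two parallel experiments. 5-FU was the positive control. TI = IC50 WI-38/IC50 HepG2.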

[2] = Cytotoxicity against human HepG2 cells assessed as reduction in cell viability after 48 hrs by MTT assay; type: functional, cell-based; details: HepG2, 48 h; method in brief: as §1
[3] = Pro-oxidant activity as bleomycin-Fe2+ induced calf thymus DNA damage measured as absorbance at 2 mM after 1 hr by thiobarbituric acid-based assay; type: ADME; design: unit not given here; details: cattle, 2000 µM
Method in brief: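 The mix held calf thymus DNA 0.5 mg/mL, bleomycin sulfate 0.05 mg/mL, MgCl2 5 mM, FeCl3 50 mM and sample 2 mM. Ascorbic acid was the positive control. Capped tubes were heated at 80 °C for 30 min, ice-cooled, shaken and centrifuged. DNA damage was read as the increase in absorbance at 532 nm. Means of 3 replicates.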

[4] = Downregulation of Ki67 expression in human HepG2 cells at IC50 after 48 hrs by ELISA; type: functional, cell-based
Method in brief: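 They were detached with trypsin and lysed by four rounds of ultrasonication before Ki-67 measurement. Comparison was with untreated cells; mean ± SD, ANOVA with LSD/Dunnett post hoc.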

[5] = Therapeutic index, ratio of IC50 for human WI38 cells to IC50 for human HepG2 cells; type: cell-based; details: WI38 cells and HepG2 cells, read-out: Ratio IC50; method in brief: as §1
[6] = Upregulation of caspase-8 expression in human HepG2 cells at IC50 after 48 hrs by ELISA; type: functional, cell-based
Method in brief: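 Cells were trypsinized and lysed by liquid-nitrogen freeze–thaw. Lysates were incubated with HRP-conjugated anti-caspase-8 antibody for 30 min at 37 °C, with ELISA read-out at 450 nm. Levels were compared against untreated cells; mean ± SD, ANOVA with LSD/Dunnett post hoc.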

[7] = Antioxidant activity assessed as DPPH radical scavenging activity at 1 uM after 30 mins in absence of light by spectrophotometric analysis relative to ascorbic acid; type: functional
Method in brief: (§2)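 Compounds were dissolved in methanol at 1 µM, and 200 µL was added to 0.4 mL of 0.1 mM DPPH in methanol. Mixtures stood 30 min in the dark and were read at 517 nm against a blank (no DPPH). The negative control used methanol in place of compound. I% = (Ablank − Asample)/Ablank × 100. Ascorbic acid was the reference. Means of 3 replicates.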

[8] = Downregulation of Bcl2 expression in human HepG2 cells at IC50 after 48 hrs by ELISA; type: functional, cell-based
Method in brief: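 For ELISA, lysates had biotin conjugate 2 h at 25 °C, then streptavidin-HRP 1 h at 25 °C, read at 450 nm. Comparison was with untreated cells; mean ± SD, ANOVA with LSD/Dunnett post hoc.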

[9] = Cytotoxicity against human WI38 cells assessed as reduction in cell viability after 48 hrs by MTT assay; type: toxicity, cell-based, WI-38; method in brief: as §1
[10] = Antioxidant activity assessed as DPPH radical scavenging activity at 1 uM after 30 mins in absence of light by spectrophotometric analysis; type: functional; method in brief: as §2
[11] = Glutathione peroxidase-like activity assessed as decrease in H2O2 reduction at 41 uM preincubated with compound followed by H2O2 addition after 3 mins by spectrophotometry based NADPH-reductase coupled assay relative to ebselen
Method in brief: (§3)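 Buffer: 50 mM phosphate with 0.1% Triton X-100, plus NADPH reagent (24 µmol glutathione, 12 U glutathione reductase, 4.8 µmol NADPH). Compound was at 41 µM and the reaction was started with 0.8 mM H2O2. A340 was followed for 3 min, giving ΔA/min. Rates were corrected for background H2O2/GSH reaction, and for compound absorbance where colored. Ebselen (41 µM) served as reference.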

[12] = Glutathione peroxidase-like activity assessed as decrease in H2O2 reduction at 41 uM preincubated with compound followed by H2O2 addition after 3 mins by spectrophotometry based NADPH-reductase coupled assay; method in brief: as §3

Molecule `CC1=C([Se]c2ccc(NC(c3ccco3)c3nnnn3C(C)(C)C)cc2)C(=O)c2ccccc2C1=O` (stereo unspecified) has an IC50 [1] of no less than 100 µM, an IC50 [2] of 9 µM and an Activity [3] of 138. For the same molecule, the Activity [4] was “Active”, the selectivity ratio [5] was 0.6 and the Activity [6] was “Active”. The fold change (FC) [7] was 1, the Activity [8] was “Active” and the IC50 at 48 h [9] was 5 µM. The Activity [10] was 95.3%.
In the case of `CC(C)C(Nc1ccc([Se][Se]c2ccc(NC(c3nnnn3C3CCCCC3)C(C)C)cc2)cc1)c1nnnn1C1CCCCC1` (stereo unspecified), the IC50 [1] is reported as 52 µM, the IC50 [2] is reported as no less than 100 µM and the Activity [3] is reported as 99. The fold change (FC) [7] was 0.2, the IC50 at 48 h [9] was 43 µM and the Activity [10] was 22.9%.
With `COc1ccc(Cn2nnnc2C(Nc2ccc([Se][Se]c3ccc(NC(c4ccc(C)cc4)c4nnnn4Cc4ccc(OC)cc4OC)cc3)cc2)c2ccc(C)cc2)c(OC)c1` (stereo unspecified) the IC50 [1] was no less than 100 µM, the IC50 [2] was no less than 100 µM and the Activity [3] was 130. It also gave a fold change (FC) [7] of 0.2, an IC50 at 48 h [9] of no less than 100 µM and an Activity [10] of 22.1%. The fold change (FC) [11] was less than 5 and the Activity [12] was “Active”.
Work on `O=C1O[C@H]([C@@H](O)CO)C(O)=C1O` [ASCORBIC ACID] yielded an Activity [3] of 310 and an Activity [10] of 96.5%.
For `CC(=O)N(c1ccc([Se]C2=CC(=O)c3ccccc3C2=O)cc1)C(C(=O)NC(C)(C)C)c1ccc(C)cc1` (stereo unspecified), the IC50 [1] was 34 µM, the IC50 [2] was 53 µM and the Activity [4] was “Active”. The selectivity ratio [5] was greater than 0.5, the Activity [6] was “Active” and the Activity [8] was “Active”. For the same molecule, the IC50 at 48 h [9] was 29 µM.
`CC(C)(C)n1nnnc1C(Nc1ccc([Se][Se]c2ccc(NC(c3ccco3)c3nnnn3C(C)(C)C)cc2)cc1)c1ccco1` (stereo unspecified) showed an IC50 [1] of 14 µM, an IC50 [2] of 51 µM and an Activity [3] of 108. For the same molecule, the fold change (FC) [7] was 0.3, the IC50 at 48 h [9] was 11 µM and the Activity [10] was 24%. For the same molecule, the fold change (FC) [11] was less than 5 and the Activity [12] was “Active”.
With `CC(C)C(Nc1ccc([Se][Se]c2ccc(NC(c3nnnn3Cc3ccccc3)C(C)C)cc2)cc1)c1nnnn1Cc1ccccc1` (stereo unspecified) the IC50 [1] was no less than 100 µM, the IC50 [2] was 10 µM and the Activity [3] was 92. For the same molecule, the Activity [4] was “Active”, the selectivity ratio [5] was greater than 10 and the Activity [6] was “Active”. For the same molecule, the fold change (FC) [7] was 0.2, the Activity [8] was “Active” and the IC50 at 48 h [9] was no less than 100 µM. For the same molecule, the Activity [10] was 20.5%.
Molecule `Cc1ccc(C(Nc2ccc([Se][Se]c3ccc(NC(c4ccc(C)cc4)c4nnnn4C4CCCCC4)cc3)cc2)c2nnnn2C2CCCCC2)cc1` (stereo unspecified) has an IC50 [1] of 78 µM, an IC50 [2] of no less than 100 µM and an Activity [3] of 79. The fold change (FC) [7] was 0.3, the IC50 at 48 h [9] was 56 µM and the Activity [10] was 22.9%.
For `c1cc([Se][Se]c2ccc(NCc3nnnn3C3CCCCC3)cc2)ccc1NCc1nnnn1C1CCCCC1`, the IC50 [1] was no less than 100 µM, the IC50 [2] was no less than 100 µM and the Activity [3] was 96. The fold change (FC) [7] was 0.2, the IC50 at 48 h [9] was 68 µM and the Activity [10] was 19.4%. The Activity [12] was “Active”.
`CC1=C([Se]c2ccc(NC(c3ccc(C)cc3)c3nnnn3C(C)(C)C)cc2)C(=O)c2ccccc2C1=O` (stereo unspecified) gave an IC50 [1] of no less than 100 µM, an IC50 [2] of 47 µM and an Activity [3] of 90. The Activity [4] was “Active”, the selectivity ratio [5] was 0.8 and the Activity [6] was “Active”. The fold change (FC) [7] was 1, the Activity [8] was “Active” and the IC50 at 48 h [9] was 36 µM. For the same molecule, the Activity [10] was 93%, the fold change (FC) [11] was less than 5 and the Activity [12] was “Active”.
In the case of `c1coc(C(Nc2ccc([Se][Se]c3ccc(NC(c4ccco4)c4nnnn4C4CCCCC4)cc3)cc2)c2nnnn2C2CCCCC2)c1` (stereo unspecified), the IC50 [1] is reported as no less than 100 µM, the IC50 [2] is reported as 36 µM and the Activity [3] is reported as 222. For the same molecule, the selectivity ratio [5] was 2, the fold change (FC) [7] was 0.5 and the IC50 at 48 h [9] was 83 µM. For the same molecule, the Activity [10] was 49.5%, the fold change (FC) [11] was less than 5 and the Activity [12] was “Active”.
With `O=c1[nH]cc(F)c(=O)[nH]1` [FLUOROURACIL] the IC50 [1] was 3 µM, the IC50 [2] was 8 µM and the selectivity ratio [5] was 0.5. The IC50 at 48 h [9] was 4 µM.
In the case of `Cc1ccc(C(Nc2ccc([Se][Se]c3ccc(NC(c4ccc(C)cc4)c4nnnn4C(C)(C)C)cc3)cc2)c2nnnn2C(C)(C)C)cc1` (stereo unspecified), the IC50 [1] is reported as 62 µM, the IC50 [2] is reported as 46 µM and the Activity [3] is reported as 98. It also gave a fold change (FC) [7] of 0.3, an IC50 at 48 h [9] of 41 µM and an Activity [10] of 30.4%.
For `CC(C)C(Nc1ccc([Se][Se]c2ccc(NC(c3nnnn3C(C)(C)C)C(C)C)cc2)cc1)c1nnnn1C(C)(C)C` (stereo unspecified), the IC50 [1] was no less than 100 µM, the IC50 [2] was 37 µM and the Activity [3] was 67. For the same molecule, the selectivity ratio [5] was greater than 3, the fold change (FC) [7] was 0.4 and the IC50 at 48 h [9] was no less than 100 µM. The Activity [10] was 38.6%.
Work on `COC(CC(OC)OC)Cn1nnnc1C(Nc1ccc([Se][Se]c2ccc(NC(c3nnnn3CC(CC(OC)OC)OC)C(C)C)cc2)cc1)C(C)C` (stereo unspecified) yielded an IC50 [1] of no less than 100 µM, an IC50 [2] of 47 µM and an Activity [3] of 94. The selectivity ratio [5] was greater than 2, the fold change (FC) [7] was 0.3 and the IC50 at 48 h [9] was no less than 100 µM. For the same molecule, the Activity [10] was 26.3% and the Activity [12] was “Active”.
For `CC1=C([Se]c2ccc(NCc3nnnn3C(C)(C)C)cc2)C(=O)c2ccccc2C1=O`, the IC50 [1] was 42 µM, the IC50 [2] was 33 µM and the Activity [3] was 103. The selectivity ratio [5] was 1.5, the fold change (FC) [7] was 0.8 and the IC50 at 48 h [9] was 48 µM. For the same molecule, the Activity [10] was 69%.
`COc1ccc(Cn2nnnc2C(Nc2ccc([Se][Se]c3ccc(NC(c4nnnn4Cc4ccc(OC)cc4OC)C(C)C)cc3)cc2)C(C)C)c(OC)c1` (stereo unspecified) gave an IC50 [1] of 70 µM, an IC50 [2] of 2 µM and an Activity [3] of 81. It also gave a selectivity ratio [5] of 32, a fold change (FC) [7] of 0.3 and an IC50 at 48 h [9] of 64 µM. The Activity [10] was 31.8%, the fold change (FC) [11] was less than 5 and the Activity [12] was “Active”.
Molecule `COc1ccc(Cn2nnnc2C(Nc2ccc([Se][Se]c3ccc(NC(c4ccco4)c4nnnn4Cc4ccc(OC)cc4OC)cc3)cc2)c2ccco2)c(OC)c1` (stereo unspecified) has an IC50 [1] of no less than 100 µM, an IC50 [2] of no less than 100 µM and an Activity [3] of 81. For the same molecule, the fold change (FC) [7] was 0.2, the IC50 at 48 h [9] was 88 µM and the Activity [10] was 18.8%. The Activity [12] was “Active”.
For `COc1ccc(-n2nnnc2C(Nc2ccc([Se][Se]c3ccc(NC(c4nnnn4-c4ccc(OC)cc4)C(C)C)cc3)cc2)C(C)C)cc1` (stereo unspecified), the IC50 [1] was no less than 100 µM, the IC50 [2] was no less than 100 µM and the Activity [3] was 77. It also gave a fold change (FC) [7] of 0.3, an IC50 at 48 h [9] of no less than 100 µM and an Activity [10] of 30.5%.
Molecule `CC(C)(C)n1nnnc1CNc1ccc([Se][Se]c2ccc(NCc3nnnn3C(C)(C)C)cc2)cc1` has an IC50 [1] of 28 µM, an IC50 [2] of 44 µM and an Activity [3] of 93. The fold change (FC) [7] was 0.5, the IC50 at 48 h [9] was 21 µM and the Activity [10] was 44.3%. For the same molecule, the Activity [12] was “Active”.

— ChEMBL document CHEMBL3865787, “Combinatorial synthesis, in silico, molecular and biochemical studies of tetrazole-derived organic selenides with increased selectivity against hepatocellular carcinoma” (Eur J Med Chem, 2016)
